Data on 21 substances can be found in paper PMC6645473 (ACS Omega, 2018).

The subject of the experiment is Aβ1–42 toxicity in PC-12 cells. Description: MTT cell viability assay, Aβ1–42 co-incubated with tetrapeptides. Type of experiment: cell-based. The note with it: calculated from OD570 of MTT assay in PC-12 cells. A digest of the protocol:
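PC-12 cells were grown in F-12K with 5% FBS and 10% horse serum and used at 70% confluence. For the assay, medium was switched to F-12K with 10% FBS, and cells were seeded at 17 000/well overnight. Monomerized Aβ1–42 was added with test peptide (DMSO stock diluted in PBS; 1:1, 1:5, 1:10) for 6 h. MTT was then added for 4 h, followed by DMSO solubilization and OD570. Inhibition % = 100×(OD peptide+Aβ − OD Aβ)/(OD control − OD Aβ).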

Where no end group is shown, it is not given here. [ ]: non-standard residue; d: D form. Aib = CC(C)(N)C(=O)O

With [dI]VIA [compound 6], the “inhibition (%) of Aβ1–42 (2 μM)” value reads like this: (test peptide 2 μM) 0%; (test peptide 10 μM) 0%; (test peptide 20 μM) 0%.

For the substance [Aib][Aib]IA [compound 24], the “inhibition (%) of Aβ1–42 (2 μM)” value runs as follows: (test peptide 2 μM) 13.0%; (test peptide 10 μM) 18.0%; (test peptide 20 μM) 73.0%.

On to Pro-Pro-Ile-Ala [compound 25], for which the “inhibition (%) of Aβ1–42 (2 μM)” value is 14.0% (test peptide 2 μM), 39.0% (test peptide 10 μM) and 90.0% (test peptide 20 μM).

Consider Val-Pro-Ile-Ala [compound 19], for which the “inhibition (%) of Aβ1–42 (2 μM)” value is, setting by setting: (test peptide 2 μM) 16.0%; (test peptide 10 μM) 17.0%; (test peptide 20 μM) 24.0%.

Regarding [dL]VIA [compound 4], the “inhibition (%) of Aβ1–42 (2 μM)” value by setting is: (test peptide 2 μM) 0%; (test peptide 10 μM) 0%; (test peptide 20 μM) 2.0%.

Regarding [Aib]VIA [compound 10], the “inhibition (%) of Aβ1–42 (2 μM)” value is reported as 1.0% (test peptide 2 μM), 9.0% (test peptide 10 μM) and 13.0% (test peptide 20 μM).

As to Ile-Val-Ile-Ala [compound 7], the “inhibition (%) of Aβ1–42 (2 μM)” value is on record as 0% (test peptide 2 μM), 3.0% (test peptide 10 μM) and 2.0% (test peptide 20 μM).

For V[dV]IA [compound 12], the “inhibition (%) of Aβ1–42 (2 μM)” value runs as follows: (test peptide 2 μM) 0%; (test peptide 10 μM) 0%; (test peptide 20 μM) 0%.

On to VV[dF]A [compound 35], for which the “inhibition (%) of Aβ1–42 (2 μM)” value reads like this: (test peptide 2 μM) 4.0%; (test peptide 10 μM) 10.0%; (test peptide 20 μM) 9.0%.

As to V[dI]IA [compound 16], the “inhibition (%) of Aβ1–42 (2 μM)” value is 20.0% (test peptide 2 μM), 20.0% (test peptide 10 μM) and 27.0% (test peptide 20 μM).

With Val-Val-Ile-Ile [compound 42], the “inhibition (%) of Aβ1–42 (2 μM)” value runs as follows: (test peptide 2 μM) 24.0%; (test peptide 10 μM) 27.0%; (test peptide 20 μM) 29.0%.

As for Leu-Val-Ile-Ala [compound 5], the “inhibition (%) of Aβ1–42 (2 μM)” value (test peptide 2 μM) is 0%, the “inhibition (%) of Aβ1–42 (2 μM)” value (test peptide 10 μM) is listed as 0% and the “inhibition (%) of Aβ1–42 (2 μM)” value (test peptide 20 μM) is on record as 0%.

As to Pro-Val-Ile-Ala [compound 9], the “inhibition (%) of Aβ1–42 (2 μM)” value by setting is: (test peptide 2 μM) 0%; (test peptide 10 μM) 0%; (test peptide 20 μM) 0%.

For the substance Val-Val-Ile-Val [compound 40], the “inhibition (%) of Aβ1–42 (2 μM)” value by setting is: (test peptide 2 μM) 4.0%; (test peptide 10 μM) 13.0%; (test peptide 20 μM) 9.0%.

As to Val-Val-Val-Ala [compound 31], the “inhibition (%) of Aβ1–42 (2 μM)” value was 0% (test peptide 2 μM), 0% (test peptide 10 μM) and 3.0% (test peptide 20 μM).

Consider VV[dI]A [compound 26], for which the “inhibition (%) of Aβ1–42 (2 μM)” value is, setting by setting: (test peptide 2 μM) 0%; (test peptide 10 μM) 0%; (test peptide 20 μM) 0%.

For V[dF]IA [compound 21], the “inhibition (%) of Aβ1–42 (2 μM)” value is on record as 0% (test peptide 2 μM), 5.0% (test peptide 10 μM) and 0% (test peptide 20 μM).

With VV[dV]A [compound 30], the “inhibition (%) of Aβ1–42 (2 μM)” value by setting is: (test peptide 2 μM) 0%; (test peptide 10 μM) 0%; (test peptide 20 μM) 0%.

With [dP]VIA [compound 8], the “inhibition (%) of Aβ1–42 (2 μM)” value is listed as 5.0% (test peptide 2 μM), 9.0% (test peptide 10 μM) and 4.0% (test peptide 20 μM).

For VV[dP]A [compound 32], the “inhibition (%) of Aβ1–42 (2 μM)” value was 27.0% (test peptide 2 μM), 26.0% (test peptide 10 μM) and 21.0% (test peptide 20 μM).

Regarding Val-Ile-Ile-Ala [compound 17], the “inhibition (%) of Aβ1–42 (2 μM)” value is 0% (test peptide 2 μM), 0% (test peptide 10 μM) and 0% (test peptide 20 μM).
